# Assay results published in ChEMBL document CHEMBL1128718, “2-Substituted penems with amino acid-related side chains: synthesis and antibacterial activity of a new series of beta-lactam antibiotics” (1995).
# Legend:
# Format in all cases: functional
# [1] = system: Staphylococcus epidermidis; assay: In Vitro Anti Bacterial Activity (MIC90) against 90% of tested clinical Isolates of Staphylococcus epidermidis (13)
# In short: (§1)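 Over 500 clinical isolates tested in total; the line gives the isolate count. MIC90 for aerobes by dilution in Mueller Hinton 2 medium, inoculum 10⁴ cells/mL, incubated 24 h at 37 °C.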
# [2] = system: Clostridium perfringens; assay: In Vitro Anti Bacterial Activity (MIC90) against 90% of tested clinical Isolates of Clostridium perfringens(27)
# In short: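 MIC90 over clinical isolates of this anaerobic species, taken from the MIC distribution. Anaerobes were tested on Wilkins-Chalgren agar with an inoculum of 10⁵ cells/mL and incubated 24–48 h at 37 °C.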
# [3] = system: Streptococcus agalactiae; assay: In Vitro Anti Bacterial Activity (MIC90) against 90% of tested clinical Isolates of Streptococcus agalactiaeB(21)
# [4] = system: Listeria monocytogenes; assay: In Vitro Anti Bacterial Activity (MIC90) against 90% of tested clinical Isolates of Listeria monocytogenes (20); in short: as §1
# [5] = system: Staphylococcus aureus; assay: In vitro antibacterial activity against Sa(II) Staphylococcus aureus ATCC 25923
# In short: (§2)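 Panel of standard ATCC strains plus modified strains: methicillin-resistant, hyperpermeable, β-lactamase-producing (TEM1, TEM2, SHV) and β-lactamase-lacking. MIC determined in Mueller Hinton 2 medium, inoculum 10⁴ cells/mL, incubated 24 h at 37 °C.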
# [6] = system: Yersinia sp.; assay: In Vitro Anti Bacterial Activity (MIC90) against 90% of tested clinical Isolates of Yersinia species(20); settings: Yersinia sp. (in: enterobacteria)
# [7] = system: Stenotrophomonas maltophilia; assay: In Vitro Anti Bacterial Activity (MIC90) against 90% of tested clinical Isolates of Xanthomonas maltophilia(9); in short: as §1
# [8] = system: Aeromonas; assay: In Vitro Anti Bacterial Activity (MIC90) against 90% of tested clinical Isolates of Aeromonas species(21); in short: as §1
# [9] = system: Streptococcus pneumoniae; assay: In Vitro Anti Bacterial Activity (MIC90) against 90% of tested clinical Isolates of Streptococcus pneumoniae (23)
# [10] = system: Escherichia coli; assay: In Vitro antibacterial activity against (Ec SHV) Escherichia coli […] strain; in short: as §2
# [11] = system: Pseudomonas aeruginosa; assay: In Vitro antibacterial activity against (Pa) Pseudomonas aeruginosa ATCC 27853; in short: as §2
# [12] = system: Haemophilus influenzae; assay: In Vitro Anti Bacterial Activity (MIC90) against 90% of tested clinical Isolates of Haemophilus Influenzae(21)
# In short: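 Clinical isolates. MIC90 in Haemophilus Test Medium Base plus Haemophilus Test Medium Supplement, inoculum 10⁴ cells/mL, incubated 24–48 h at 37 °C.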
# [13] = system: Staphylococcus aureus; assay: In vitro antibacterial activity against Sa(I) Staphylococcus aureus ATCC 29213
# In short: (§3)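 MIC was determined in Mueller Hinton 2 medium with an inoculum of 10⁴ cells/mL and incubation for 24 h at 37 °C. Strains: Sa(I) is S. aureus ATCC 29213; Sa MR(I) is a heterogeneous methicillin-resistant S. aureus; Sa MR(II) is a homogeneous methicillin-resistant S. aureus.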
# [14] = system: Streptococcus pyogenes; assay: In Vitro Anti Bacterial Activity (MIC90) against 90% of tested clinical Isolates of Streptococcus pyogenes(31)
# [15] = system: Staphylococcus aureus; assay: In vitro antibacterial activity against Sa MR(I) heterogeneous methicillin resistant Staphylococcus aureus; in short: as §3
# [16] = system: Pseudomonas aeruginosa; assay: In Vitro antibacterial activity against (Pa G242) hyperpermeable Pseudomonas aeruginosa strain; in short: as §2
# [17] = system: Enterococcus faecalis; assay: In Vitro antibacterial activity against (Ef) Enterococcus faecalis ATCC 29212; in short: as §2
# [18] = system: Citrobacter freundii; assay: In Vitro Anti Bacterial Activity (MIC90) against 90% of tested clinical Isolates of Citrobacter freundii(20); in short: as §1
# [19] = system: Klebsiella pneumoniae; assay: In Vitro Anti Bacterial Activity (MIC90) against 90% of tested clinical Isolates of Klebsiella pneumoniae(20); in short: as §1
# [20] = system: Escherichia coli; assay: In Vitro antibacterial activity against (Ec) Escherichia coli ATCC 25922; in short: as §2
# [21] = system: Bacteroides fragilis; assay: In Vitro Anti Bacterial Activity (MIC90) against 90% of tested clinical Isolates of Bacteroides fragilis(15)
# In short: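 Anaerobic clinical isolates. MIC90 by dilution in Wilkins-Chalgren agar, inoculum 10⁵ cells/mL, incubated 24–48 h at 37 °C.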
# [22] = system: Enterococcus faecium; assay: In Vitro Anti Bacterial Activity (MIC90) against 90% of tested clinical Isolates of Enterococcus faecium(47); in short: as §1
# [23] = system: Escherichia coli; assay: In Vitro antibacterial activity against (Ec TEM2) Escherichia coli […] strain; in short: as §2
# [24] = system: Escherichia coli; assay: In Vitro antibacterial activity against (Ec TEM1) Escherichia coli […] strain; in short: as §2
# [25] = system: Moraxella catarrhalis; assay: In Vitro Anti Bacterial Activity (MIC90) against 90% of tested clinical Isolates of Branhamella catarrhalis(27)
# [26] = system: Pseudomonas aeruginosa; assay: In Vitro Anti Bacterial Activity (MIC90) against 90% of tested clinical Isolates of Pseudomonas aeruginosa(11); in short: as §1
# [27] = system: Pseudomonas aeruginosa; assay: In Vitro antibacterial activity against (Pa) hyperpermeable Pseudomonas aeruginosa […] strain; in short: as §2
# [28] = system: Escherichia coli; assay: In Vitro antibacterial activity against (Ec L) Escherichia coli […] strain; in short: as §2
# [29] = system: Staphylococcus aureus; assay: In Vitro Anti Bacterial Activity (MIC90) against 90% of tested clinical Isolates of Staphylococcus aureus MV (20)
# [30] = system: Staphylococcus aureus; assay: In Vitro Anti Bacterial Activity (MIC90) against 90% of tested clinical Isolates of Staphylococcus aureus MS (6); in short: as §1
# [31] = system: Escherichia coli; assay: In Vitro antibacterial activity against (Ec DC2) hyperpermeable Escherichia coli strain; in short: as §2
# [32] = system: Enterococcus faecalis; assay: In Vitro Anti Bacterial Activity (MIC90) against 90% of tested clinical Isolates of Enterococcus faecalis(47); in short: as §1
# [33] = system: Escherichia coli; assay: In Vitro Anti Bacterial Activity (MIC90) against 90% of tested clinical Isolates of Escherichia coli; in short: as §1
# [34] = system: Acinetobacter calcoaceticus subsp. anitratus; assay: In Vitro Anti Bacterial Activity (MIC90) against 90% of tested clinical Isolates of Acinetobacter anitratus(20); in short: as §1
# [35] = system: Klebsiella aerogenes; assay: In Vitro Anti Bacterial Activity (MIC90) against 90% of tested clinical Isolates of Enterobacter aerogenes(19); in short: as §1
# [36] = system: Staphylococcus aureus; assay: In vitro antibacterial activity against Sa MR(II) homogeneous methicillin resistant Staphylococcus aureus; in short: as §3
# [37] = system: Proteus mirabilis; assay: In Vitro Anti Bacterial Activity (MIC90) against 90% of tested clinical Isolates of Proteus mirabilis(16); in short: as §1
# [38] = system: Providencia rettgeri; assay: In Vitro Anti Bacterial Activity (MIC90) against 90% of tested clinical Isolates of Providencia rettgeri(10); in short: as §1
# [39] = system: Providencia stuartii; assay: In Vitro Anti Bacterial Activity (MIC90) against 90% of tested clinical Isolates of Providencia stuartii(10); in short: as §1
# [40] = system: Proteus vulgaris; assay: In Vitro Anti Bacterial Activity (MIC90) against 90% of tested clinical Isolates of Proteus vulgaris(10); in short: as §1
# [41] = system: Morganella morganii; assay: In Vitro Anti Bacterial Activity (MIC90) against 90% of tested clinical Isolates of Morganella morganii(10); in short: as §1
structure (smiles),measurement,setting,value
C[C@@H](O)[C@H]1C(=O)N2C(C(=O)O)=C(CN3CCC[C@@H]3C(N)=O)S[C@H]12,MIC90,[1],0.12 mg/L
same,MIC90,[2],1 mg/L
same,MIC90,[3],0.12 mg/L
same,MIC90,[4],2 mg/L
same,MIC,[5],0.015 mg/L
same,MIC90,[6],1 mg/L
same,MIC90,[7],> 64 mg/L
same,MIC90,[8],0.25 mg/L
same,MIC90,[9],0.5 mg/L
same,MIC,[10],1 mg/L
same,MIC,[11],32 mg/L
same,MIC90,[12],2 mg/L
same,MIC,[13],0.06 mg/L
same,MIC90,[14],0.5 mg/L
same,MIC,[15],0.12 mg/L
same,MIC,[16],1 mg/L
same,MIC,[17],16 mg/L
same,MIC90,[18],1 mg/L
same,MIC90,[19],1 mg/L
same,MIC,[20],1 mg/L
same,MIC90,[21],16 mg/L
same,MIC90,[22],> 64 mg/L
same,MIC,[23],1 mg/L
same,MIC,[24],1 mg/L
same,MIC90,[25],2 mg/L
same,MIC90,[26],> 64 mg/L
same,MIC,[27],0.25 mg/L
same,MIC,[28],1 mg/L
same,MIC90,[29],8 mg/L
same,MIC90,[30],0.06 mg/L
same,MIC,[31],0.5 mg/L
same,MIC90,[32],32 mg/L
same,MIC90,[33],1 mg/L
same,MIC90,[34],32 mg/L
same,MIC90,[35],16 mg/L
same,MIC,[36],4 mg/L
C[C@@H](O)[C@H]1C(=O)N2C(C(=O)O)=C(CN(C)CC(N)=O)S[C@H]12,MIC90,[1],0.015 mg/L
same,MIC90,[2],0.5 mg/L
same,MIC90,[3],0.06 mg/L
same,MIC90,[4],0.5 mg/L
same,MIC,[5],0.015 mg/L
same,MIC90,[6],0.5 mg/L
same,MIC90,[7],> 64 mg/L
same,MIC90,[8],1 mg/L
same,MIC90,[9],0.06 mg/L
same,MIC,[10],0.5 mg/L
same,MIC,[11],> 64 mg/L
same,MIC90,[37],1 mg/L
same,MIC90,[12],2 mg/L
same,MIC90,[38],2 mg/L
same,MIC,[13],0.06 mg/L
same,MIC90,[14],0.06 mg/L
same,MIC,[15],0.06 mg/L
same,MIC,[16],4 mg/L
same,MIC,[17],4 mg/L
same,MIC90,[18],1 mg/L
same,MIC90,[19],0.5 mg/L
same,MIC,[20],0.25 mg/L
same,MIC90,[21],2 mg/L
same,MIC90,[22],> 64 mg/L
same,MIC,[23],0.5 mg/L
same,MIC,[24],0.25 mg/L
same,MIC90,[25],0.25 mg/L
same,MIC90,[26],> 64 mg/L
same,MIC,[27],0.5 mg/L
same,MIC,[28],0.25 mg/L
same,MIC90,[29],4 mg/L
same,MIC90,[30],0.0075 mg/L
same,MIC,[31],0.25 mg/L
same,MIC90,[32],8 mg/L
same,MIC90,[39],2 mg/L
same,MIC90,[33],0.25 mg/L
same,MIC90,[34],16 mg/L
same,MIC90,[35],8 mg/L
same,MIC90,[40],2 mg/L
same,MIC,[36],1 mg/L
same,MIC90,[41],2 mg/L
